Assay results published in ChEMBL document CHEMBL1149455, “Structure-activity relationship study of 1,4-dihydropyridine derivatives blocking N-type calcium channels” (Bioorg Med Chem Lett, 2006).

Tests used:
[1] = biological target: Voltage-dependent N-type calcium channel subunit alpha-1B (Homo sapiens, UniProt Q00975); assay: Inhibitory activity against N-type calcium channel by calcium influx into IMR32 cells; type: functional, cell-based, IMR-32
[2] = biological target: Voltage-gated L-type calcium channel (Rattus norvegicus, UniProt P22002+Q02485+P27732); assay: Inhibitory activity against L-type calcium channel in SD rat thoracic aorta by Magnus method; type: functional, tissue-based
Outline: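 Aortic ring held at 2 g resting tension and equilibrated 1 h. It was then exposed to high-K⁺ solution and then Tyrode's solution, 45 min each, and returned to high-K⁺. After maximal contraction, compound was added cumulatively at 90-min intervals to 10⁻⁹, 10⁻⁸, 10⁻⁷ and 10⁻⁶ M. IC50 was derived from inhibition of the K⁺-induced contraction.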

[3] = test system: Rattus norvegicus; assay: Analgesic effect in rat following foot-pad injection of formalin at 30 mg/kg, po; type: functional

Voltage-dependent N-type calcium channel subunit alpha-1B, sequence (Q00975 whole entry): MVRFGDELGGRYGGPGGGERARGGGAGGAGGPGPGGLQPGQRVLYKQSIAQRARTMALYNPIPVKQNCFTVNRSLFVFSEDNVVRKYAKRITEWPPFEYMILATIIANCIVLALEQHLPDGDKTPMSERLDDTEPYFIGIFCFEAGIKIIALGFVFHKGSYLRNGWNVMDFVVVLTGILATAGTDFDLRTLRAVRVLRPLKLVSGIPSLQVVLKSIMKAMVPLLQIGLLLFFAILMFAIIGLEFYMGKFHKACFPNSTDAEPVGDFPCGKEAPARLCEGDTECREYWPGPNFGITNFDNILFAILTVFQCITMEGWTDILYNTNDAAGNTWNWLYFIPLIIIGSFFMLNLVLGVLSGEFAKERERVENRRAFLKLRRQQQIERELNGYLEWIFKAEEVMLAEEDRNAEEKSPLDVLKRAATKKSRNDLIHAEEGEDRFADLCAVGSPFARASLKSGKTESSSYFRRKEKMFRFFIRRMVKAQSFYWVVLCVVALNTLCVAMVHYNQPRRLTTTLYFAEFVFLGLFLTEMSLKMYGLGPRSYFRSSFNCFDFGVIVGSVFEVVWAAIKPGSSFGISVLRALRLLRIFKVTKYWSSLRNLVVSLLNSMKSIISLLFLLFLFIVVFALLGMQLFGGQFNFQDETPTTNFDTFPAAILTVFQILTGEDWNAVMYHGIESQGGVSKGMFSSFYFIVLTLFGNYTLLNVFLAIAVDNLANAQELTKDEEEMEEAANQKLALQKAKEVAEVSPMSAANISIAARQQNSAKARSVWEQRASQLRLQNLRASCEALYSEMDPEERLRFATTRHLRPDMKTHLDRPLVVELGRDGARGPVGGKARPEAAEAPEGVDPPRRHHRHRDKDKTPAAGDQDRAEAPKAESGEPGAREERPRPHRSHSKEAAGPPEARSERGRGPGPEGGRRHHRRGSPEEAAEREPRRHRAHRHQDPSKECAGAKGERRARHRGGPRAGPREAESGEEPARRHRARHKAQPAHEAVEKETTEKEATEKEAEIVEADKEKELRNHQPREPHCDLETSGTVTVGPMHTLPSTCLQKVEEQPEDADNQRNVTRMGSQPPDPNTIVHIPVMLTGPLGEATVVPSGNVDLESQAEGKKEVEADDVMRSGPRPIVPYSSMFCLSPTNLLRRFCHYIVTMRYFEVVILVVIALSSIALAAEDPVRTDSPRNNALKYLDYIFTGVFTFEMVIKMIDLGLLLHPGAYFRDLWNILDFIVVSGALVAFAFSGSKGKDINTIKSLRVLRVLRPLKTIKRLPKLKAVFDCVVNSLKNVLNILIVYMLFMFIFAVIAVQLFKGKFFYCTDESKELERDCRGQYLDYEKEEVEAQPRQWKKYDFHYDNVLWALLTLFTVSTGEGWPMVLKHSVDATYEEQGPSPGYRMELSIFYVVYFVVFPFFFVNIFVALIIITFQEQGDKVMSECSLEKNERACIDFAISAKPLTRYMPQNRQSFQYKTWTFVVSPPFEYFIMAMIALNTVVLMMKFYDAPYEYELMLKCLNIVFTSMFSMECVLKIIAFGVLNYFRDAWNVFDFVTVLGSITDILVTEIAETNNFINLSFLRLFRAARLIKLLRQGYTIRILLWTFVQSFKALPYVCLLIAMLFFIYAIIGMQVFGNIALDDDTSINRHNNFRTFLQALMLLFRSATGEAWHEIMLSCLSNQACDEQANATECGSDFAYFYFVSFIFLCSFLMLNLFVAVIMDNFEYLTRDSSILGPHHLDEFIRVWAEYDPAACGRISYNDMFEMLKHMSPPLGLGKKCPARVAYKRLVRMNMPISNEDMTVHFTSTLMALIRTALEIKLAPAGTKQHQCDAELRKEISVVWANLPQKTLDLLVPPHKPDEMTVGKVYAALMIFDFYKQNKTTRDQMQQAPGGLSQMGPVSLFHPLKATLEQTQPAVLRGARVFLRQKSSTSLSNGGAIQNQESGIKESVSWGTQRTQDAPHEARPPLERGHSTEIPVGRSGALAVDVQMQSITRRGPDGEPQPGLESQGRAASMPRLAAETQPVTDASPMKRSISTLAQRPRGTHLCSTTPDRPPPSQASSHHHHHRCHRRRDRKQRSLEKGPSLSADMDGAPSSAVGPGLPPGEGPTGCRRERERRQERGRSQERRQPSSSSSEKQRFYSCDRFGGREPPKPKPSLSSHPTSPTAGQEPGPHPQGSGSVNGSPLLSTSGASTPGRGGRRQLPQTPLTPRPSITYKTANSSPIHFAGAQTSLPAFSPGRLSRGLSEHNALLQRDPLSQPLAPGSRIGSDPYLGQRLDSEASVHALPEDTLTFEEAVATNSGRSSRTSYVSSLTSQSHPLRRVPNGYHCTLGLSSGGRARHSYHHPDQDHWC

Row | Structure (SMILES) | IC50 [1] [nM] | IC50 [2] [nM] | inhibition in vivo at 30 mg/kg [3] [%]
1 | CC1=NC(C)=C(C(=O)O)C(c2ccccc2[N+](=O)[O-])/C1=C(\O)OC/C=C/c1ccccc1 (stereo unspecified) | 37000 | 31 | –
2 | COC(=O)c1cccc(C2C(C(=O)O)=C(C)N=C(C)/C2=C(/O)OC/C=C/c2ccccc2)c1 (stereo unspecified) | 4600 | 4400 | –
3 | CC1=NC(C)=C(C(=O)O)C(c2cccnc2)/C1=C(\O)OC/C=C/c1ccccc1 (stereo unspecified) | 24000 | 190 | –
4 | CC1=NC(C)=C(C(=O)O)C(c2cccc(C(=O)O)c2)/C1=C(\O)OC/C=C/c1ccccc1 (stereo unspecified) | 37000 | > 10000 | –
5 | CC1=NC(C)=C(C(=O)O)C(c2cccc(Cl)c2)/C1=C(\O)OCCC(c1ccccn1)c1ccccn1 (stereo unspecified) | 10000 | 1600 | –
6 | CC1=NC(C)=C(C(=O)O)C(c2ccoc2)/C1=C(\O)OC/C=C/c1ccccc1 (stereo unspecified) | 11000 | 130 | –
7 | CC1=NC(C)=C(C(=O)O)C(c2cccc(Cl)c2)/C1=C(\O)OCC(=O)Nc1ccccc1 (stereo unspecified) | 28000 | 50 | –
8 | CC1=NC(C)=C(C(=O)O)C(c2cccc(Cl)c2)/C1=C(\O)OCc1ccc2ccccc2c1 (stereo unspecified) | 3900 | 14 | –
9 | CC1=NC(C)=C(C(=O)O)C(c2cccc(Cl)c2)/C1=C(\O)OC/C=C/c1ccncc1 (stereo unspecified) | 6200 | 320 | –
10 | CC1=NC(C)=C(C(=O)O)C(c2ccc([N+](=O)[O-])cc2)/C1=C(\O)OC/C=C/c1ccccc1 (stereo unspecified) | 21000 | 1600 | –
11 | CC1=NC(C)=C(C(=O)O)C(c2cccc(Cl)c2)/C1=C(\O)OCC=C(c1ccccc1)c1ccccc1 (stereo unspecified) | 3900 | 200 | –
12 | CC1=C(C(=O)O)C(c2cccc(Cl)c2)C(C(=O)NC/C=C/c2ccccc2)=C(C)N1 (stereo unspecified) | 4500 | 850 | –

The next molecules have a lower IC50 [1] than those just listed; values first:

Row | IC50 [1] [nM] | IC50 [2] [nM] | Structure (SMILES) | inhibition in vivo at 30 mg/kg [3] [%]
13 | 1300 | 20 | CC1=NC(C)=C(C(=O)O)C(c2cccc(F)c2)/C1=C(\O)OC/C=C/c1ccccc1 (stereo unspecified) | –
14 | 680 | 2.8 | CC1=NC(C)=C(C(=O)O)C(c2cccc(Cl)c2)/C1=C(\O)OC/C(C)=C/c1ccccc1 (stereo unspecified) | –
15 | 1500 | 5.8 | CC1=NC(C)=C(C(=O)O)C(c2cccc(Cl)c2)/C1=C(\O)OC/C=C/c1ccc(Cl)cc1 (stereo unspecified) | –
16 | 1600 | 1.1 | COCCOC(=O)C1=C(C)NC(C)=C(C(=O)OC/C=C/c2ccccc2)C1c1cccc([N+](=O)[O-])c1 (stereo unspecified) [CILNIDIPINE] | 46
17 | 1700 | 1800 | CC1=C(C(=O)O)C(c2cccc(Cl)c2)C(C(=O)OCCC(c2ccccc2)c2ccccc2)=C(C(F)(F)F)N1 (stereo unspecified) | 46
18 | 1700 | 13 | CC1=NC(C)=C(C(=O)O)C(c2cccc(I)c2)/C1=C(\O)OC/C=C/c1ccccc1 (stereo unspecified) | –
19 | 790 | 10 | CC1=NC(C)=C(C(=O)O)C(c2cccc(Br)c2)/C1=C(\O)OC/C=C/c1ccccc1 (stereo unspecified) | –
20 | 3500 | 46 | CC1=C(C(=O)O)C(c2cccc([N+](=O)[O-])c2)C(C(=O)OC/C=C/c2ccccc2)=C(C)N1 (stereo unspecified) | –
21 | 2900 | 44 | CC1=NC(C)=C(C(=O)O)C(c2ccsc2)/C1=C(\O)OC/C=C/c1ccccc1 (stereo unspecified) | –
22 | 830 | 3.7 | CC1=NC(C)=C(C(=O)O)C(c2cccc(Cl)c2)/C1=C(\O)OC/C=C/C1CCCCC1 (stereo unspecified) | –
23 | 1000 | 20 | CC1=NC(C)=C(C(=O)O)C(c2cccc(Cl)c2)/C1=C(\O)OC/C=C/c1ccccc1 (stereo unspecified) | –
24 | 1800 | 76 | CC1=NC(C)=C(C(=O)O)C(c2cccc(C)c2)/C1=C(\O)OC/C=C/c1ccccc1 (stereo unspecified) | –
25 | 890 | 6.8 | CC1=NC(C)=C(C(=O)O)C(c2cccc(Cl)c2)/C1=C(\O)OC/C=C/c1ccc(C)cc1 (stereo unspecified) | –
26 | 2000 | 9 | CC1=NC(C)=C(C(=O)O)C(c2ccccc2)/C1=C(\O)OC/C=C/c1ccccc1 (stereo unspecified) | –
27 | 1100 | 360 | CC1=NC(C)=C(C(=O)O)C(c2cccc(Cl)c2)/C1=C(\O)OCCC(c1ccccc1)c1ccccc1 (stereo unspecified) | –
